Values after ≈ are worked out from the molar mass of the structure shown.

In this assay the test system is L1210. Kind of assay: In vitro inhibition of L1210 cell growth. As to conditions: Mus musculus, read-out: ID50 (the source's name). The format is functional. The procedure, abridged: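 Murine L1210 leukemia cells grown in suspension in McCoy's 5A with 10% horse serum, glutamine, penicillin, streptomycin; 37 °C, 10% CO2. Compound in Me2SO added to 10^5 cells/tube to final 0.01, 0.1 and 10 μg/mL; 7 h continuous exposure.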
Consider `CN(C)CCCNc1ccc(NCCCCN)c2c1C(=O)c1ccccc1C2=O`, for which the IC50 came out at 0.18 µg/mL (≈ 0.456 µM). For the compound `COc1ccc(NCCCCNC(C)=O)c2c1C(=O)c1ccccc1C2=O`, the IC50 was greater than 10 µg/mL. The same measure for `COc1ccc(NCCNC(C)=O)c2c1C(=O)c1ccccc1C2=O`: greater than 10 µg/mL; for `COc1ccc(NCCCCCNC(C)=O)c2c1C(=O)c1ccccc1C2=O`: 9 µg/mL (≈ 23.7 µM). To `COc1ccc(NCCCCNC(=O)OCc2ccccc2)c2c1C(=O)c1ccccc1C2=O` belongs greater than 10 µg/mL; to `CC(=O)NCCCCCNc1ccc(NCCN(C)C)c2c1C(=O)c1ccccc1C2=O`, 2.3 µg/mL (≈ 5.27 µM). In the case of `CN(C)CCCNc1ccc(NCCCCNC(=O)OCc2ccccc2)c2c1C(=O)c1ccccc1C2=O`, the IC50 came out at 0.29 µg/mL (≈ 0.549 µM). The same measure for `CN(C)CCNc1ccc(NCCCCN)c2c1C(=O)c1ccccc1C2=O`: 0.0045 µg/mL (≈ 0.0118 µM).

Turning to `COc1ccc(NCCCNC(C)=O)c2c1C(=O)c1ccccc1C2=O`, the IC50 is greater than 10 µg/mL. The same measure for `CN(C)CCNc1ccc(NCCCCNC(=O)OCc2ccccc2)c2c1C(=O)c1ccccc1C2=O`: 0.88 µg/mL (≈ 1.71 µM). To `COc1ccc(NCCCN)c2c1C(=O)c1ccccc1C2=O` belongs 2.8 µg/mL (≈ 9.02 µM).

`CC(=O)NCCNc1ccc(NCCN(C)C)c2c1C(=O)c1ccccc1C2=O`: the IC50 stood at 2.05 µg/mL (≈ 5.2 µM). To `CC(=O)NCCCCNc1ccc(NCCN(C)C)c2c1C(=O)c1ccccc1C2=O` belongs 0.03 µg/mL (≈ 0.071 µM); to `CN(C)CCNc1ccc(NCCCN)c2c1C(=O)c1ccccc1C2=O`, 0.05 µg/mL (≈ 0.136 µM). For `CC(=O)NCCCNc1ccc(NCCN(C)C)c2c1C(=O)c1ccccc1C2=O`, the IC50 came to 0.4 µg/mL (≈ 0.979 µM). To `COc1ccc(NCCCCN)c2c1C(=O)c1ccccc1C2=O` belongs 1.8 µg/mL (≈ 5.55 µM); to `COc1ccc(NCCN)c2c1C(=O)c1ccccc1C2=O`, 2.5 µg/mL (≈ 8.44 µM).
